One compound from ChEMBL document CHEMBL4261600 (Eur J Med Chem, 2018) can be followed below.

Structures are written as SMILES.

The target in data set [1] is Casein kinase I isoform epsilon (Homo sapiens) (UniProt P49674). The data set is described as follows: Binding affinity to wild-type human full length CSNK1E (M1 to K416 residues) expressed in bacterial expression system assessed as remaining unbound target protein level at 1000 nM by Kinomescan method relative to control. In short, it runs like this: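 Single-point competition binding screen across a panel of 468 kinases and mutants, with the inhibitor at 1 μM. Binding is read out as percent of a DMSO control, and targets below 1 percent control were classed as strong binders.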

Data set [2] addresses Serine/threonine-protein kinase TAO1 (Homo sapiens) (UniProt Q7L7X3). The data set is described as follows: Binding affinity to wild-type human partial length TAOK1 (M1 to A320 residues) expressed in mammalian expression system assessed as remaining unbound target protein level at 1000 nM by Kinomescan method relative to control.
For data set [3], the target named is Ephrin type-B receptor 2 (Homo sapiens) (UniProt P29323). The data set can be described thus: Binding affinity to wild-type human partial length EPHB2 (I597 to L902 residues) expressed in bacterial expression system assessed as remaining unbound target protein level at 1000 nM by Kinomescan method relative to control.
The target of data set [4] is Serine/threonine-protein kinase DCLK3 (Homo sapiens) (UniProt Q9C098). The data set can be described thus: Binding affinity to wild-type human partial length DCAMKL3 (E140 to V628 residues) expressed in bacterial expression system assessed as remaining unbound target protein level at 1000 nM by Kinomescan method relative to control.
Data set [5] has as its target Cyclin-dependent kinase 16 (Homo sapiens) (UniProt Q00536). The data set is described as follows: Binding affinity to wild-type human partial length PCTK1 (G160 to A474 residues) expressed in mammalian expression system assessed as remaining unbound target protein level at 1000 nM by Kinomescan method relative to control. The method, boiled down:
(§1)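 KINOMEscan binding panel of 468 kinases/mutants. Inhibitor was tested at a single concentration of 1 μM. Binding is reported as percent of control, defined relative to a DMSO control.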

In data set [6] the target is Rho-associated protein kinase 1 (Homo sapiens) (UniProt Q13464). The data set can be described thus: Binding affinity to wild-type human partial length ROCK1 (M1 to R415 residues) expressed in mammalian expression system assessed as remaining unbound target protein level at 1000 nM by Kinomescan method relative to control.
Sequence of Rho-associated protein kinase 1 (Homo sapiens) (Q13464 2-1354 limits assumed): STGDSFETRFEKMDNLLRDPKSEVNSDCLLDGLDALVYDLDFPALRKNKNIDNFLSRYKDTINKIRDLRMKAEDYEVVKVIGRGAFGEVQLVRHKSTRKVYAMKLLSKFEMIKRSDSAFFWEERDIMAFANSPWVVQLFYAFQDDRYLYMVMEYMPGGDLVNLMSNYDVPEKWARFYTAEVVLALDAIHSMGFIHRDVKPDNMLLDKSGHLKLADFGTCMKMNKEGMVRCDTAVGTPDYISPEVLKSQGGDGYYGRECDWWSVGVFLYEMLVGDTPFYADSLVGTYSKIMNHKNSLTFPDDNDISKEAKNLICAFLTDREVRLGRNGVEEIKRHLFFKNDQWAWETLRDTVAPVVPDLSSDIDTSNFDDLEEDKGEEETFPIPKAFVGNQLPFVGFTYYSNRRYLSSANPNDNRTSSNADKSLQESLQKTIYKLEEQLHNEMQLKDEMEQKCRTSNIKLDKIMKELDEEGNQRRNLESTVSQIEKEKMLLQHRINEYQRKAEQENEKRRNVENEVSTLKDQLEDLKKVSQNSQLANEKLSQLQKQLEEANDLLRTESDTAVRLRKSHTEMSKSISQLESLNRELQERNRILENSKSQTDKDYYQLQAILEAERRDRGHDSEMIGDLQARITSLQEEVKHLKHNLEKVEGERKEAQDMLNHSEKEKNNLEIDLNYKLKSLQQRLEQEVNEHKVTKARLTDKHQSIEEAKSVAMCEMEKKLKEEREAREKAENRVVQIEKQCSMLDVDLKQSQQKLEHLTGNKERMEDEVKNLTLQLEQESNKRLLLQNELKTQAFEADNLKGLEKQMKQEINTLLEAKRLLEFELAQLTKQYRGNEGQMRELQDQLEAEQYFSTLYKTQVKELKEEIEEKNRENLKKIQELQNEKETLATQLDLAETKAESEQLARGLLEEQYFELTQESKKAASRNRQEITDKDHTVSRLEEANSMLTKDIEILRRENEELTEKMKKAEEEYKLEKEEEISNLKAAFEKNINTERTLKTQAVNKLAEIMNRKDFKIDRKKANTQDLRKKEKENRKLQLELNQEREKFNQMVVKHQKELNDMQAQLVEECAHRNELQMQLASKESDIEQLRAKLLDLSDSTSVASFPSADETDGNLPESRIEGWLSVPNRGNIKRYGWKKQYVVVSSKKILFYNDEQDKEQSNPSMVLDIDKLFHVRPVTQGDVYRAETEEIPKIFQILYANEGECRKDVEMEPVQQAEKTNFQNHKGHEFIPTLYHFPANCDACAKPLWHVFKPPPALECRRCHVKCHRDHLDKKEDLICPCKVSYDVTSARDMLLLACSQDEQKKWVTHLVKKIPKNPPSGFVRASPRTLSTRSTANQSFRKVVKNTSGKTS
For data set [7], the target named is Activin receptor type-1 (Homo sapiens) (UniProt Q04771). The data set can be described thus: Binding affinity to wild-type human ACVR1 (C188 to C509 residues) expressed in bacterial expression system assessed as remaining unbound target protein level at 1000 nM by Kinomescan method relative to control. The method, boiled down: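 KINOMEscan competitive binding profile at 1 μM inhibitor. Remaining target binding reported as percent of DMSO control.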

Data set [8] deals with Phosphorylase b kinase gamma catalytic chain, liver/testis isoform (Homo sapiens) (UniProt P15735). The data set is described as follows: Binding affinity to wild-type human partial length PHKG2 (M1 to W300 residues) expressed in bacterial expression system assessed as remaining unbound target protein level at 1000 nM by Kinomescan method relative to control. In short, it runs like this: as §1

Data set [9] addresses Serine/threonine-protein kinase 32C (Homo sapiens) (UniProt Q86UX6). The data set can be described thus: Binding affinity to wild-type human partial length YANK3 (M68 to G486 residues) expressed in bacterial expression system assessed as remaining unbound target protein level at 1000 nM by Kinomescan method relative to control.
Data set [10] relates to Mast/stem cell growth factor receptor Kit (Homo sapiens), P10721 [L576P]. The data set is described as follows: Binding affinity to human partial length KIT L576P mutant (Y545 to D952 residues) expressed in bacterial expression system assessed as remaining unbound target protein level at 1000 nM by Kinomescan method relative to control. The method, boiled down:
(§2)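 KINOMEscan competition-binding profiling across the panel of 468 kinases and mutants, with inhibitor tested at 1 μM. Binding is expressed as percent of control, with DMSO as the reference control.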

A further data set deals with A-375. The data set is described as follows: Antiproliferative activity against human A375 cells after 72 hrs by Celltiter-Glo assay. In kind it is functional. Conditions: A-375, 72 h. In short, it runs like this: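 Cells seeded at 3000/well in 96-well plates, exposed to serially diluted compound for 72 h at 37 °C, 5% CO2. Viability read by CellTiter-Glo luminescence and normalized to DMSO control. GI50 derived from curve fit, mean of three independent measurements. Culture media: DMEM/10% FBS for adherent lines; IMDM for MV4-11 and MEC-1/2; RPMI 1640 for suspension lines and CHL.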

Data set [11] is described as follows: Antiproliferative activity against Chinese hamster CHL cells after 72 hrs by Celltiter-Glo assay. Conditions: Cricetulus griseus.
In data set [12] the test system is Proto-oncogene tyrosine-protein kinase receptor Ret (Homo sapiens), P07949 [M918T]. The data set can be described thus: Binding affinity to human partial length RET M918T mutant (E713 to D1014 residues) expressed in bacterial expression system assessed as remaining unbound target protein level at 1000 nM by Kinomescan method relative to control. In short, it runs like this: as §2
Sequence of Proto-oncogene tyrosine-protein kinase receptor Ret (Homo sapiens), P07949 [M918T] (P07949 whole entry M918T, the tested form may be a part): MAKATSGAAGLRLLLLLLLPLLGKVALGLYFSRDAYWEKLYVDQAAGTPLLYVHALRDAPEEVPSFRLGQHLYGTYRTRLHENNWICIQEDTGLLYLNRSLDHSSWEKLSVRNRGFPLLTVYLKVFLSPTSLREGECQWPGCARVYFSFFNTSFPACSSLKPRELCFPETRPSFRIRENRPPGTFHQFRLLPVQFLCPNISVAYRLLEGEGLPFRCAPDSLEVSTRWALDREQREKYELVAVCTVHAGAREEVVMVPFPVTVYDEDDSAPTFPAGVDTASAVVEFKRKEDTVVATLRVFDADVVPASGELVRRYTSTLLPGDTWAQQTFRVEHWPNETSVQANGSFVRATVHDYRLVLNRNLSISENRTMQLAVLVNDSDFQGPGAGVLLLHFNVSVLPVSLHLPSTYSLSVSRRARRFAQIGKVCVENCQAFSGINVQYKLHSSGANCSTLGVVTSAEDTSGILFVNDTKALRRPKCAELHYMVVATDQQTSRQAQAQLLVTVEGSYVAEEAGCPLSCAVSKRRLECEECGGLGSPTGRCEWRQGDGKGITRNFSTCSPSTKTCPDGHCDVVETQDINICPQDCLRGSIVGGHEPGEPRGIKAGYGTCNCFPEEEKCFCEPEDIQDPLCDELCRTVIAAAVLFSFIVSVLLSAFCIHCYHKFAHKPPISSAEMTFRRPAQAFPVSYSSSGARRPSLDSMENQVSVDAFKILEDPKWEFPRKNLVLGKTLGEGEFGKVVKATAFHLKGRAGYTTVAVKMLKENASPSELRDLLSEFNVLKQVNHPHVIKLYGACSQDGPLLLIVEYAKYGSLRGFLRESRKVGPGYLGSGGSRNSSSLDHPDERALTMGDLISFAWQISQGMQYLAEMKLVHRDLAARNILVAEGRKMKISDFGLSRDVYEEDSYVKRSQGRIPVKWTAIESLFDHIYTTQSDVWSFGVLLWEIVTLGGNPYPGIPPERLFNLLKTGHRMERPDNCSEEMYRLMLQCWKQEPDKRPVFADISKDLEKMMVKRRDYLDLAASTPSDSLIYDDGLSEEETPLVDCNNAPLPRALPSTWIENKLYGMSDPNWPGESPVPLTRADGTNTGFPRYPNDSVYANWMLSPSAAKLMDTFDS

Data set [13] has as its target Serine/threonine-protein kinase Sgk3 (Homo sapiens) (UniProt Q96BR1). The data set is described as follows: Binding affinity to wild-type human partial length SGK3 (M119 to L496 residues) expressed in mammalian expression system assessed as remaining unbound target protein level at 1000 nM by Kinomescan method relative to control.
A short description of data set [14]: MRT (0 to t) in mouse at 3 mg/kg, iv by LC-MS/MS analysis. In kind it is ADME, organism-based. Conditions: in vivo.
Data set [15] deals with Epithelial discoidin domain-containing receptor 1 (Homo sapiens) (UniProt Q08345). The data set is described as follows: Binding affinity to wild-type human partial length DDR1 (R565 to V876 residues) expressed in bacterial expression system assessed as remaining unbound target protein level at 1000 nM by Kinomescan method relative to control.
Sequence of Epithelial discoidin domain-containing receptor 1 (Homo sapiens) (Q08345 whole entry, the tested form may be a part): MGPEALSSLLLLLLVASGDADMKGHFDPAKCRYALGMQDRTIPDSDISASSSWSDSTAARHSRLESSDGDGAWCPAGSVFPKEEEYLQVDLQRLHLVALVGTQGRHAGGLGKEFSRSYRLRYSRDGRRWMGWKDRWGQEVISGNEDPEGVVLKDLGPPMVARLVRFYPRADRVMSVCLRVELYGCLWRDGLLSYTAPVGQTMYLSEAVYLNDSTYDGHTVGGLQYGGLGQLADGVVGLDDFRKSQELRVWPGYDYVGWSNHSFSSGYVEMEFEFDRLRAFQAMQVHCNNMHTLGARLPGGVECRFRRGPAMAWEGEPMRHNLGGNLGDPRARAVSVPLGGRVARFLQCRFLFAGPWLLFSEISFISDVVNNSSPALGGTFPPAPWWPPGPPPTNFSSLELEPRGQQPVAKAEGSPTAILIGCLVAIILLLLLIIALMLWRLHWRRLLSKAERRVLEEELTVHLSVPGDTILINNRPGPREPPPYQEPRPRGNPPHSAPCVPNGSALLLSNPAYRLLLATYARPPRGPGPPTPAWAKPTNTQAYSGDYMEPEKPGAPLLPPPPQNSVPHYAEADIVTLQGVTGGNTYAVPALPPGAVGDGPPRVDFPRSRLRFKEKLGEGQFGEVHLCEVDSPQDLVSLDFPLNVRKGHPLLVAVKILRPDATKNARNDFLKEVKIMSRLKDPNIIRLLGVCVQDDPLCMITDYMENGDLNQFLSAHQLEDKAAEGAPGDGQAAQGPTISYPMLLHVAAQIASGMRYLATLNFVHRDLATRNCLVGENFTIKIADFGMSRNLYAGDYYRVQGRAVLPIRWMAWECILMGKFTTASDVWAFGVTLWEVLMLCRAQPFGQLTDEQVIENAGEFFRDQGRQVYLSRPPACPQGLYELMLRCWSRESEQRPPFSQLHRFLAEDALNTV
The target in data set [16] is Mitogen-activated protein kinase 13 (Homo sapiens) (UniProt O15264). The data set is described as follows: Binding affinity to wild-type human full length p38-delta (M1 to L365 residues) expressed in bacterial expression system assessed as remaining unbound target protein level at 1000 nM by Kinomescan method relative to control. The method, boiled down:
(§3)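 Profiled in a KINOMEscan binding panel with the inhibitor at a single concentration of 1 μM. Binding to each kinase was read out as percent of control, relative to a DMSO control. Strong binders were defined as those with a percent control value below 1.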

Data set [17] concerns the target Calcium/calmodulin-dependent protein kinase type II subunit beta (Homo sapiens) (UniProt Q13554). The data set is described as follows: Binding affinity to wild-type human partial length CAMK2B (M1 to Q380 residues) expressed in bacterial expression system assessed as remaining unbound target protein level at 1000 nM by Kinomescan method relative to control. In short, it runs like this: as §3

The target of data set [18] is Cyclin-dependent kinase 11A (Homo sapiens) (UniProt Q9UQ88). The data set can be described thus: Binding affinity to wild-type human partial length CDC2L2 (D391 to K730 residues) expressed in bacterial expression system assessed as remaining unbound target protein level at 1000 nM by Kinomescan method relative to control. The method, boiled down:
as §3

Data set [19] deals with Mitogen-activated protein kinase 15 (Homo sapiens) (UniProt Q8TD08). The data set is described as follows: Binding affinity to wild-type human partial length ERK8 (M1 to P437 residues) expressed in bacterial expression system assessed as remaining unbound target protein level at 1000 nM by Kinomescan method relative to control. In short, it runs like this: as §1

Sequence of Cyclin-dependent kinase 16 (Homo sapiens) (Q00536 whole entry, the tested form may be a part): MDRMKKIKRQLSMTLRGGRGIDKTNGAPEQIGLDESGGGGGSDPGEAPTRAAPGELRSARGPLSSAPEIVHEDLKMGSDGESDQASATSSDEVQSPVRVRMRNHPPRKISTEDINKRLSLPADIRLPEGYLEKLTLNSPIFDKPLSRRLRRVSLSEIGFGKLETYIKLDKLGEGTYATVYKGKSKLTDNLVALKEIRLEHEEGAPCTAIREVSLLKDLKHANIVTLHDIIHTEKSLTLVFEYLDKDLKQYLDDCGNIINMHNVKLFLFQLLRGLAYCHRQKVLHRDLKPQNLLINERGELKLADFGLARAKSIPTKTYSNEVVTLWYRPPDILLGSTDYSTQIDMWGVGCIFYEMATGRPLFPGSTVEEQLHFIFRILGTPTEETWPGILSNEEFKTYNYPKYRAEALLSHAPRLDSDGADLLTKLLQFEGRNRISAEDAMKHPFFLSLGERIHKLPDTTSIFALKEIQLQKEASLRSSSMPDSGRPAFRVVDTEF
Sequence of Serine/threonine-protein kinase Sgk3 (Homo sapiens) (Q96BR1 whole entry, the tested form may be a part): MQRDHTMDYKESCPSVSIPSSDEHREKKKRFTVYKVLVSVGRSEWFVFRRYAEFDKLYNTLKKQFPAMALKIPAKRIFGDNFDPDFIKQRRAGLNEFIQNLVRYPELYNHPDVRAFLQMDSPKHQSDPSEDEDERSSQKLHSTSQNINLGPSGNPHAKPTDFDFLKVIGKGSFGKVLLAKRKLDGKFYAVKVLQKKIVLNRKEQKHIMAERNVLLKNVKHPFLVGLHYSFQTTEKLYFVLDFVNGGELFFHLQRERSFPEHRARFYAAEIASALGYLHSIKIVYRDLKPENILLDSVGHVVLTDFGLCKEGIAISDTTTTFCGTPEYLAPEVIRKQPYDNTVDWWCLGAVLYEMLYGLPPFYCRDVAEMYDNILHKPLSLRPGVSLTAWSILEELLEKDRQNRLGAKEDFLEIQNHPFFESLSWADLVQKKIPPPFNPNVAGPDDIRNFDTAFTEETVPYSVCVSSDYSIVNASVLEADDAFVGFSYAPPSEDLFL
Sequence of Calcium/calmodulin-dependent protein kinase type II subunit beta (Homo sapiens) (Q13554 whole entry, the tested form may be a part): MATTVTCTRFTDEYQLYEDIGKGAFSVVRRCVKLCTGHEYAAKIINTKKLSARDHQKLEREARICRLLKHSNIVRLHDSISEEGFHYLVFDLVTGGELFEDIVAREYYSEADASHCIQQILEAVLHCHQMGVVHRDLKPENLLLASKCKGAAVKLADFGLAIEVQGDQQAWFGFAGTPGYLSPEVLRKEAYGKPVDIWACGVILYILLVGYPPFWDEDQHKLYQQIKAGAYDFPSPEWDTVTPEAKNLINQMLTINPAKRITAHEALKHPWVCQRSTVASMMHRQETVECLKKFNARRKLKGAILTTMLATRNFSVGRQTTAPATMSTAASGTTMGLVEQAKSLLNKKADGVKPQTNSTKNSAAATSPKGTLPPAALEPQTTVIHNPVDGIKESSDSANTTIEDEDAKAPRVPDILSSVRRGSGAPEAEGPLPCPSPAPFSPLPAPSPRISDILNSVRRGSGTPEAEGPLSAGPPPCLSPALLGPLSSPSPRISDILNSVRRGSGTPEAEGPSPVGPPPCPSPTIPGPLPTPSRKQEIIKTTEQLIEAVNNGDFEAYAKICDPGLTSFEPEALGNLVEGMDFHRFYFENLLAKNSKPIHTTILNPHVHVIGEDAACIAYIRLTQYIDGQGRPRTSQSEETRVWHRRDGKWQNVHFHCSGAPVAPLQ

Regarding `COCCN[C@H]1CC[C@H](Nc2cc(-c3csc(NCC4(C#N)CCOCC4)n3)c(Cl)cn2)CC1`, the Activity in data set [1] was 87%; in [2] it was 36%; in data set [3], 82%; in data set [4], 97%; in [5] it was 46%; in [6], 93%. The Activity in data set [7] was determined as 91%; in data set [8], 99%; in [9], 90%; in [10], 90%; in data set [12], 90%; in [13] it was 100%. The Activity was found to be 89% in data set [15]; 100% in data set [16]; 100% in data set [17]; 90% in data set [18]; 86% in [19]. For the same compound, the figures for the GI50 (in the data set with A-375; in data set [11]) were 44 nM and 1200 nM, respectively. Also, the mean residence time MRT last in data set [14] stood at 1.25 h.
